Reference: ChEMBL document CHEMBL2010641, “A novel 3,4-dihydropyrimidin-2(1H)-one: HIV-1 replication inhibitors with improved metabolic stability” (Bioorg Med Chem Lett, 2012)
Active and inactive are the calls of the source. The rule behind the calls is not given here.

Legend:
[1] = system: Human immunodeficiency virus 1; assay: Antiviral activity against HIV1 LAI infected in CEMx174 cells coexpressing GFP after 5 days by fluorimetry; format: functional, organism-based; settings: for EC50: Human immunodeficiency virus 1, LAI, CEMx174, 120 h
Outline: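 Cells (4000/well) pre-incubated with compound diluted in DMSO for 1 h at 37 °C, 5% CO2, then infected with HIV-1 LAI at MOI 3 and cultured 5 days at 37 °C, 5% CO2. EC50 is the concentration inhibiting viral replication by 50%. Values are geometric means of two determinations (n = 2), each within 25% of the mean.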

[2] = Cytotoxicity against human CEmx174 cells; format: cell-based
Outline: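 CC50 is the concentration that reduces viability of uninfected cells by 50%. Reported as the geometric mean of two determinations (n = 2), each within 25% of the mean.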

[3] = Half life in human liver microsomes at 2 uM; format: ADME, Microsome
Outline: (§1)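 Compound at 2 µM final was incubated with rat or human liver microsomes (0.5 mg/mL protein) in potassium phosphate buffer with 0.2% DMSO final. Reaction was started with NADPH and stopped at 0, 5, 10, 30, 60 and 120 min. Loss of parent was measured by LC/MS (ESI quadrupole, water/acetonitrile with 0.1% formic acid gradient). Values are geometric means of n = 2.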

[4] = Half life in rat liver microsomes at 2 uM; format: ADME, Microsome; outline: as §1

| SMILES | EC50 [1] [µM] | half-life at 2 µM [3] [min] | half-life at 2 µM [4] [min] | CC50 [2] [µM] | Activity [1] |
| --- | --- | --- | --- | --- | --- |
| CCC1=C(C(=O)CC2CCC(CC)CC2)[C@H](c2ccc(O)c(Cl)c2)NC(=O)N1 (stereo not given in full) | 0.087 | 24 | 16 | > 10 | – |
| CCC1=C(C(=O)CC2CCC(C(C)C)CC2)[C@H](c2ccc(O)c(Cl)c2)NC(=O)N1 (stereo not given in full) | 1.4 | – | – | > 10 | – |
| O=C1NC2=C(C(=O)OCC2)C(c2cccc(O)c2)N1 (stereo not given) | > 10 | – | – | > 10 | – |
| CCC1=C(C(=O)CCc2ccccc2)[C@H](c2ccc(O)c(Cl)c2)NC(=O)N1 | > 10 | – | – | > 10 | – |
| CCC1=C(C(=O)CC2CCCC2)[C@H](c2ccc(O)c(Cl)c2)NC(=O)N1 | 3.28 | – | – | > 10 | – |
| CCC1=C(C(=O)O)[C@H](c2cccc(O)c2)NC(=O)N1 | – | – | – | – | inactive |
| CCC1=C(c2nc(C3CCCCC3)co2)[C@H](c2ccc(O)c(Cl)c2)NC(=O)N1 | 0.116 | 132 | 54 | > 10 | – |
| Cc1ccnc2c1NC(=O)c1cccnc1N2C1CC1 [NEVIRAPINE] | – | – | – | > 10 | – |
| CCC1=C(c2nc(C3CCCCC3)c[nH]2)[C@H](c2ccc(O)c(F)c2)NC(=O)N1 | > 10 | – | – | > 10 | – |
| CCC1=C(C(=O)CCC2CCCCC2)[C@H](c2ccc(O)c(Cl)c2)NC(=O)N1 | 0.403 | 22 | 5 | > 10 | – |
| CCC1=C(C(=O)OCC2CCCCC2)[C@H](c2ccc(O)c(Cl)c2)NC(=O)N1 | 0.019 | 36 | 7 | > 10 | – |
| CCC1=C(C(=O)CCC2CCCCCC2)[C@H](c2ccc(O)c(Cl)c2)NC(=O)N1 | 0.329 | – | – | > 10 | – |
| CCC1=C(C(=O)CC2CCC(C)CC2)[C@H](c2ccc(O)c(Cl)c2)NC(=O)N1 (stereo not given in full) | 0.48 | – | – | > 10 | – |
| CCC1=C(C(=O)O)[C@H](c2ccc(O)c(Cl)c2)NC(=O)N1 | – | – | – | – | inactive |

The next lines start with results.

| EC50 [1] [µM] | half-life at 2 µM [3] [min] | half-life at 2 µM [4] [min] | SMILES | CC50 [2] [µM] | Activity [1] |
| --- | --- | --- | --- | --- | --- |
| > 10 | – | – | CCC1=C(C(=O)CC2CCC(OC)CC2)[C@H](c2ccc(O)c(Cl)c2)NC(=O)N1 (stereo not given in full) | > 10 | – |
| > 10 | – | – | O=C1NC2=C(C(=O)OC2)C(c2cccc(O)c2)N1 (stereo not given) | > 10 | – |
| – | 11 | 1.5 | CCC1=C(C(=O)OCC2CCCCC2)[C@H](c2cccc(O)c2)NC(=O)N1 | > 10 | – |
| 0.42 | – | – | CCC1=C(C(=O)CCC2CCCC2)[C@H](c2ccc(O)c(Cl)c2)NC(=O)N1 | > 10 | – |
| 0.983 | 18 | 7 | CCC1=C(C(=O)CC2CCCCC2)[C@H](c2ccc(O)c(Cl)c2)NC(=O)N1 | > 10 | – |
| 0.078 | 682 | 30 | CCC1=C(c2nc(C3CCCCC3)cs2)[C@H](c2ccc(O)c(Cl)c2)NC(=O)N1 | > 10 | – |
